Active and inactive are the calls of the source. No cut-off for these calls is given here.
Columns and labels:
HeLa = experiment: Cytotoxicity in human HeLa cells assessed as luciferase activity after 24 hrs by CellTiter-Glo luminescent cell viability assay; type: functional, cell-based
In short: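 Viability of HeLa cells measured after 24 h of compound exposure by cellular ATP (firefly luciferase, CellTiter-Glo) over a dose-response range. IC50 derived from the curves, triplicate or more.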

[1] = Cytotoxicity in human NHBE cells assessed as luciferase activity after 40 hrs by CellTiter-Glo luminescent cell viability assay; type: cell-based
In short: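 NHBE cells (passage 2, 2×10⁴ cells/cm²) grown on collagen-coated Transwell inserts, submerged for 5–7 days, then at air-liquid interface for a further 28 days (35 days total). Exposed to compound over a dose range, then viability read after 40 h as cellular ATP by CellTiter-Glo firefly luciferase. Triplicate or more.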

[2] = tested on: Mycolicibacterium fortuitum; experiment: Antibacterial activity against 0.5 uM compound pretreated Mycobacterium fortuitum infected in human HeLa cells assessed as inhibition of bacterial replication; type: functional, organism-based
In short: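 HeLa cells seeded at 5×10^5/well in EMEM with 10% FBS overnight, 37 °C, 5% CO₂. Washed free of antibiotics, then infected with washed M. fortuitum in uptake buffer at MOI 5 for 24 h. After a warm DMEM wash, compound added at 0.5 μM in HeLa medium, with Triton X-100 (1%) and 0.1% DMSO controls. After 24 h more, cells lysed and plated for CFU on 7H11 agar. At least triplicate.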

[3] = Antiviral activity against Parainfluenza virus 5 expressing renilla luciferase infected in HeLa cells assessed as inhibition viral replication by luciferase based reporter gene assay; type: functional, cell-based
In short: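 HeLa cells infected with 1 MOI of recombinant PIV5 carrying renilla luciferase between the HN and L genes, then incubated with compound. Cells harvested 1 day post infection and assayed for renilla luciferase. Screened first as singletons at 1 μM, then at 0.5 μM. IC50 taken from dose-response curves, at least triplicate.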

[4] = Inhibition of AKT -mediated FOXO1a nuclear export in human 786-O cells; type: cell-based
[5] = Antiproliferative activity against human 786-O cells; type: functional, cell-based; conditions: 786-0
[6] = Homo sapiens, HeLa, 24 h, read-out: IC50
[7] = Homo sapiens, NHBE, 40 h, read-out: IC50
[8] = Mammalian orthorubulavirus 5, HeLa, read-out: IC50

Row | IC50 [3, 8] [nM] | IC50 ([3]; hela) | IC50 [4] [nM] | Compound | IC50 (HeLa; [6]) [nM] | IC50 (HeLa; hela) | IC50 [1, 7] [nM] | IC50 ([1]; nhbe) | Activity [2] | IC50 [5] [nM]
1 | 250 | Dose-dependent effect | – | CCCCCCCCCCCC[n+]1c(/C=C/N(C)c2ccccc2)n(-c2ccccc2)c2ccc(-c3nc4ccccc4s3)cc21.[I-] | 440 | Dose-dependent effect | > 5000 | Dose-dependent effect | inactive | –
2 | 520 | Dose-dependent effect | 625 | CC[n+]1c(/C=C/N(C)c2ccccc2)n(-c2ccccc2)c2ccc(-c3nc4ccccc4s3)cc21 | 670 | Dose-dependent effect | 3180 | Dose-dependent effect | inactive | < 1250
3 | 410 | Dose-dependent effect | – | CCCCCC[n+]1c(/C=C/N(C)c2ccccc2)n(-c2ccccc2)c2ccc(-c3nc4ccccc4s3)cc21.[I-] | 420 | Dose-dependent effect | > 5000 | Dose-dependent effect | inactive | –
4 | 590 | Dose-dependent effect | – | CN(/C=C/c1n(-c2ccccc2)c2ccc(-c3nc4ccccc4s3)cc2[n+]1CCc1ccccc1)c1ccccc1.[I-] | 620 | Dose-dependent effect | 5000 | Dose-dependent effect | inactive | –

— ChEMBL document CHEMBL1687915, “Synthesis and biological evaluation of analogues of AKT (protein kinase B) inhibitor-IV” (J Med Chem, 2011)
